WT yeast gro inh: growth inhibition of WT strain, primary screen, mitochondrial fusion inhibitor project, WT and mutant strains, chemical genetic; mitochondrial fusion phenotypic screen; inhibition, % at 10 µM; 2.1% of 190,000 active; AID 1362, 2008; in the data active = inhibition above about 58%; tested in S. cerevisiae
ABCB1 inh: ABCB1 efflux pump inhibitors, primary screen, cell-based, multiplex, flow cytometry, ABCG2 counter-screen; ATP-dependent translocase ABCB1 (Homo sapiens), P08183; CCRF-Adr cells, JC-1 efflux; inhibition, % at 6.6 µM; AID 1326, 2008; 0.067% of 190,000 active; in the data active = inhibition above about 40%;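 note: higher value means more JC-1 retained so stronger ABCB1 efflux block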
Lmaj promast: Leishmania major promastigote growth inhibition, primary screen; Leishmania major promastigotes, resazurin fluorescence viability; inhibition, % at 10 µM; 9% of 200,000 active; in the data active = inhibition above about 50%;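 note: promastigotes grown with compound for 44 hours at 28 °C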
RAM network inh: inhibitors of the yeast RAM network, primary screen, dse1pr::URA3 reporter, 5-FOA selection. S. cerevisiae dse1pr::URA3 reporter, 5-FOA growth OD615, 2 d; analog-sensitive cbk1-as2 kinase mutant strain. inhibition, % at 50 µM. 1.8% of 190,000 active;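 active = inhibition above a set limit, 3 SD over mean compound inhibition, cut at about 8.4% in these data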;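 note: inhibition rescues growth on 5-FOA so higher OD means more RAM inhibition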
ABCG2 inh: ABCG2 efflux pump inhibitors, primary screen, multiplex with ABCB1, IgMXP3 cells, flow cytometry. Broad substrate specificity ATP-binding cassette transporter ABCG2 (Homo sapiens), Q9UNQ0. JC-1 efflux. inhibition, % at 6.6 µM. 0.1% of 190,000 active. AID 1325, 2008;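 active = inhibition above 80%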
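Incubation: cells with compound and JC-1, 10 min at 25 °C, rotating, no wash / Test system: IgMXP3 (ABCG2) plus far-red-tagged CCRF-Adr (ABCB1) cells / Compound dosing: one concentration, 6.6 µM final / Also added: JC-1 fluorescent substrate / Evaluation: efflux inhibition in percent versus controls / Detection: flow cytometry, 530 nm JC-1 signal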
Of the large screens only hits and unclear results are named; the others gave an inactive call. An excerpt weighted towards active compounds, which were near 12% of everything screened.

CC1CCN(CCc2nc3cc(NS(=O)(=O)c4ccccc4)ccc3n2C)CC1	none
COc1cccc(-n2c(CN3CCN(Cc4ccccc4)CC3)nc3ccc([N+](=O)[O-])cc3c2=O)c1	Lmaj promast 76.5
CCN(CCCNC(=O)CN(C)S(=O)(=O)c1cccc2nsnc12)c1cccc(C)c1	none
O=C(NCCc1ccccc1)C(=O)NCC1CCNCC1	none
CC(C)c1csc(CN2CCN(Cc3ccccc3)C(CCO)C2)n1 (stereo not given)	none
O=C(CCN1CCOCC1)c1ccc(Cl)cc1	Lmaj promast 71.7
COCCn1c(COc2ccc(C)cc2)nc2ccccc21	none
CCCn1c(CN(Cc2ccccc2)Cc2ccccc2)nc2c1c(=O)n(C)c(=O)n2C	WT yeast gro inh 77.2
COCCN1Cc2cccc(C(=O)NC3CCCCCC3)c2C1=O	WT yeast gro inh 71
COc1ccccc1N1CCN(C(=O)CN(C)S(=O)(=O)c2cc(C)ccc2OC)CC1	none
CC(C)(C)c1[nH]nc2c1C(C1C=CCCC1)C(C#N)=C(N)O2 (stereo not given)	Lmaj promast 83.4
CC(C)(C)NC(=O)COC(=O)c1ccc(NC(=O)CC#N)cc1	none
O=C(CCn1nc(-c2ccccc2)c2ccccc2c1=O)NCC1CCCO1 (stereo not given)	WT yeast gro inh 63
COc1ccc(-c2cn3cc(C)ccc3n2)cc1Br	Lmaj promast 84
CCOc1ccc(NC(=S)N(CCOC)C(C)c2cccnc2)cc1 (stereo not given)	Lmaj promast 73
COc1ccc(/C=C/C(=O)c2cc(F)ccc2OC(=O)c2ccccc2)cc1OC	Lmaj promast 100 (no result: WT yeast gro inh, ABCB1 inh, RAM network inh, ABCG2 inh)
O=C(Cn1cncn1)N/N=C/c1ccc(Cl)cc1	none
O=C1Nc2ccc(F)cc2C12Nc1ccccc1-c1nnc(SCc3ccccc3)nc1O2 (stereo not given)	none
Cc1ccc([N+](=O)[O-])cc1NC(=S)NC(=O)CC(C)(C)C	WT yeast gro inh 68.4
Oc1c(Cl)cc(Cl)cc1/C=N/Nc1ncc(Br)cn1	Lmaj promast 96
COc1cc(Cl)c(C)cc1NC(=O)CSc1cc(Cl)ccc1Cl	none
COc1ccc(CN(C(=O)c2ccc(-c3ccccc3)[nH]2)C(C(=O)NC(C)(C)C)c2ccncc2)cc1 (stereo not given)	Lmaj promast 93.4
O=Nc1c(O)n(Cc2cccc(C(F)(F)F)c2)c2ccccc12	none
NC(=O)Cn1c(=O)n(C2CCCCC2)c(=O)c2c3c(sc21)CCCCC3	none
CC(C)(C)c1ccccc1N=Cc1ccc2ccccc2n1	none
O=C(NCc1ccc2c(c1)OCO2)c1ccc(COc2cccc(Cl)c2)o1	WT yeast gro inh 69
Cc1cccc(C)c1OCC(O)CN1CCC(CN2C(=O)c3cccc4cccc(c34)C2=O)CC1 (stereo not given)	Lmaj promast 93.1
COc1cccc(/C=C2\C(=O)N(c3cccc(C)c3)C(=O)c3ccccc32)c1	Lmaj promast 73
CC(C)C(C)NC(=O)COC(=O)/C=C/c1ccc(S(=O)(=O)N2CCc3ccccc32)cc1 (stereo not given)	none
O=C(CCNC(=O)c1ccccc1Cl)Nc1nccs1	none
CC(C)(/C=N/NC(=O)CSCc1ccc(Cl)cc1)CCC#N	none
Cc1ccc(N2C(=O)CC(N3CCN/C3=C3\CC/C(=C\c4ccccc4)C3=O)C2=O)cc1 (stereo not given)	none
COc1ccc(/C=N/OCC(=O)NC(c2ccccc2)c2ccccc2)cc1OC	Lmaj promast 100
O=C1C(C=NCc2ccncc2)=C(O)c2ccccc21	none
CCOc1ccc(S(=O)(=O)NCc2ccc(Cl)cc2)c2cccnc12	Lmaj promast 99
CCN(CC(=O)Nc1ccc2c(c1)OCCO2)Cc1cc(=O)oc2c(C)c(C)ccc12	Lmaj promast 81
COc1ccc(C)cc1NC(=O)CN1CCN(c2ccccc2F)CC1	none
O=C1c2cccc3c([N+](=O)[O-])ccc(c23)C(=O)N1c1ccc(Cl)cn1	Lmaj promast 100
CCN1CCN(CCNC(=O)c2ccc(/C=C3\Sc4ccccc4N(Cc4ccccc4F)C3=O)cc2)CC1	WT yeast gro inh 77.2, Lmaj promast 100.4
O=C1Nc2ccccc2/C1=C\c1cccn1-c1ccc(OC(F)(F)F)cc1	none
Cc1cccc(/C=c2\s/c(=C\C(=O)C(C)(C)C)[nH]c2=O)c1	none
CN1CCN(CCC(=O)N2c3ccccc3Sc3ccc(C(F)(F)F)cc32)CC1	Lmaj promast 55 (no result: ABCB1 inh, ABCG2 inh)
CC(C)(C)C(=O)/C=c1\s/c(=C\c2ccc(-c3ccc([N+](=O)[O-])cc3)o2)c(=O)n1CC(=O)NC(N)=O	none
Cc1ccccc1OCc1nnc(SCc2cc(=O)[nH]c3ccccc23)n1-c1ccccc1	Lmaj promast 75 (no result: ABCB1 inh)
O=C(O)COc1ccc(/C=N/Nc2nc(Nc3ccccc3)nc(N3CCCCC3)n2)cc1	none
CCC(C)(c1nnnn1-c1c(C)cccc1C)N(N=O)c1cccc(C(F)(F)F)c1 (stereo not given)	Lmaj promast 100.0
CC(C)NC(=S)NNc1nc2ccccc2s1	none
CC(C)C(=O)Nc1cc(C(F)(F)F)ccc1-n1ccnc1	none
Cc1ccc(C(C)C)c(OCC(=O)Nn2c(C)nc3ccccc3c2=O)c1	none
Cc1ccc(-c2nn(-c3ccccc3)cc2NC(=O)CCl)cc1	Lmaj promast 93
CC(C)(C)c1ccc(OCCCC(=O)Nc2ccc(S(N)(=O)=O)cc2)cc1	Lmaj promast 73.2
Cc1c(Cl)cccc1Nc1nc(N)nc(CN2CCc3ccccc3C2)n1	Lmaj promast 89
O=C(COC(=O)c1ccc(O)cc1)Nc1ccc(Cl)cc1	none
Cc1ccc(NC(=O)c2oc3ccc(S(=O)(=O)N4CCOCC4)cc3c2C)c(C)c1	RAM network inh 9.4
O=C1c2[nH]nc(-c3ccccc3O)c2C(c2ccc(F)cc2)N1Cc1ccco1 (stereo not given)	Lmaj promast 94
O=C(/C=C/c1ccc(F)cc1)NNC(=O)CCN1CCN(Cc2ccccc2)CC1	Lmaj promast 54
CC(NC(=O)c1cc(Br)ccc1Br)c1ccccc1 (stereo not given)	none
O=C(Cc1ccccc1)NNC(=S)Nc1ccccc1	none
COC(=O)c1cc2c(ccn2-c2ccc(F)cc2)n1C(C)C	none
O=C(NC(NC(=S)Nc1cccc(Cl)c1)C(Cl)(Cl)Cl)OCc1ccccc1 (stereo not given)	Lmaj promast 100
N#C/C(=C\c1ccc([N+](=O)[O-])o1)c1nc2ccccc2[nH]1	Lmaj promast 100
CC(=O)c1ccc(OCCn2cnc3ccccc32)cc1	Lmaj promast 51
COc1cccc(-c2nnc3sc(-c4ccccc4)nn23)c1	RAM network inh 8.9
c1ccc(C(CN2CCOCC2)c2ccccc2)cc1	none
NC(=O)C1CCN(Cc2nc(-c3ccccc3)no2)CC1	none
CCCc1nnc(SCC(=O)N2CCCC2)n1Cc1ccco1	none

High-throughput results as filed in PubChem BioAssay.
